Assays:
Mus musculus [1] = assay: Percentage inhibition in mouse by using Croton oil-inflamed mouse ear test (topical dosing).; assay type: functional; parameters: concentration or dose not given beside the values
Method in brief: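 Male Cox ICR mice (25–35 g), 10 per group. Left ear given 25 μL of 1% compound in ethanol, repeated ~17 h later; 1 h after that, both ears given 25 μL 2% croton oil. After 4 h, 5 mm ear punches weighed. % inhibition = [(C − T1)/C]×100, using left-minus-right weight differences versus vehicle controls.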

Mus musculus [2] = organism: Mus musculus; assay: Ratio of the number of responders to the number of animals tested; 6/8; assay type: functional
[3] = (§1) Acute toxicity after intraperitoneal dose at 200 mg/kg in mice; assay type: organism-based; parameters: dose 200 mg/kg, route intraperitoneal; details: mouse, in vivo, ip, read-out: Lethality
Method in brief: (§2)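 Single intraperitoneal dose at the listed mg/kg; acute toxicity scored as % lethality = number of deaths / number of animals dosed, 7–10 animals per group.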

Rattus norvegicus [4] = assay: Percentage analgesia by rat hot plate test after oral administration at 300 mg/kg.; assay type: functional
Method in brief: (§3)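 Rats fasted 18 h, prescreened on a 55 ± 0.5 °C hot plate (latency <12 s, else lowest <30 s) to set the 0 h value. Groups of 8 dosed orally in sesame oil (1 mL/200 g); latency read at 1.5, 3, 5 h (24 h if persisting). %analgesia = [(LT(t) − LT(0))/(60 − LT(0))]×100, taken at the time of maximal latency.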

Mus musculus [5] = assay: Latency time measured by mouse hot plate test after subcutaneous administration at 200 mg/kg; assay type: functional; parameters: unit: s
Method in brief: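 Male CF-1 mice, 8 per group, given test agent sc in 0.2 mL ethanol/Tween-80/saline (10/10/80); dose 0.68 mmol (200 mg/kg for capsaicin). Placed on copper surface held at 55 ± 0.5 °C. Paw-response latency (s) reported as group mean ± SD; pretest latency ~5 s.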

[6] = Acute toxicity after intraperitoneal dose at 15 mg/kg in mice; assay type: organism-based; parameters: dose 15 mg/kg, route intraperitoneal; details: mouse, in vivo, ip, read-out: Lethality; method in brief: as §2
Mus musculus [7] = organism: Mus musculus; assay: Ratio of the number of responders to the number of animals tested; 2/8; assay type: functional
[8] = Acute toxicity after intraperitoneal dose at 50 mg/kg in mice; assay type: organism-based; parameters: dose 50 mg/kg, route intraperitoneal; details: mouse, in vivo, ip, read-out: Lethality; method in brief: as §2
[9] = Acute toxicity after intraperitoneal dose at 100 mg/kg in mice; assay type: organism-based; parameters: dose 100 mg/kg, route intraperitoneal; details: mouse, in vivo, ip, read-out: Lethality; method in brief: as §2
Mus musculus [10] = organism: Mus musculus; assay: Ratio of the number of responders to the number of animals tested; 4/8; assay type: functional
Mus musculus [11] = organism: Mus musculus; assay: Ratio of the number of responders to the number of animals tested; 7/8; assay type: functional
Mus musculus [12] = organism: Mus musculus; assay: Ratio of the number of responders to the number of animals tested; 0/8; assay type: functional
Mus musculus [13] = organism: Mus musculus; assay: Ratio of the number of responders to the number of animals tested; 6/6; assay type: functional
[14] = Acute toxicity after intraperitoneal dose at 50 mg/kg; assay type: organism-based; parameters: dose 50 mg/kg, route intraperitoneal; details: mouse, in vivo, ip, read-out: Lethality; method in brief: as §2
Rattus norvegicus [15] = assay: Percentage analgesia by using rat hot plate test after oral administration at 150 mg/kg; assay type: functional; method in brief: as §3
Mus musculus [16] = organism: Mus musculus; assay: Ratio of the number of responders to the number of animals tested; 8/8; assay type: functional
Mus musculus [17] = assay: as §1; assay type: functional; method in brief: as §2

| SMILES | Inhibition (Mus musculus [1]) [%] | Analgesia (Rattus norvegicus [4]) [%] | Latency (Mus musculus [5]) | further results |
| --- | --- | --- | --- | --- |
| CCCC/C=C/C/C=C\CCCCCCCCC(=O)NCc1ccc(O)c(OC)c1.CCCCC/C=C/C=C\CCCCCCCCC(=O)NCc1ccc(O)c(OC)c1 | 66.8 | 34 | >36.6 | Response (Mus musculus [2]): 6; mortality [3]: 0% |
| CCCCCCCCCCNC(=O)Cc1ccc(O)c(OC)c1 | 58.1 |  | 5.3 | mortality [6]: 100% |
| CCCCCCCC#CCCCCCCCCC(=O)NCc1ccc(O)c(OC)c1 | 50.3 | 15 | >18.6 | mortality [3]: 70%; Response (Mus musculus [7]): 2 |
| COc1cc(CNC(=O)CCCCCc2ccccc2)ccc1O | 57.6 |  | 6.2 | mortality [8]: 70% |
| CCCC(=O)NCc1ccc(O)c(OC)c1 | 3.2 |  | 10.8 | mortality [9]: 40%; Response (Mus musculus [10]): 4 |
| CCCCCCCCCNC(=O)Cc1ccc(O)c(OC)c1 | 80.7 |  | 22.3 | mortality [6]: 86% |
| CCCCCCCCCC/C=C\CCCCCC(=O)NCc1ccc(O)c(OC)c1 | 68.4 | 37 | 46.1 | mortality [3]: 30% |
| CCCCCCCCCCCCNC(=O)Cc1ccc(O)c(OC)c1 | 55.3 |  | 5 | mortality [8]: 0% |
| CCCCCCCCCCC(=O)NCc1ccc(O)c(OC)c1 | 29.6 |  | 47.7 | Response (Mus musculus [11]): 7; mortality [8]: 80% |
| CCCCCCCC/C=C\CCCCCCCCNC(=O)Cc1ccc(O)c(OC)c1 | 95.5 | 74 | 27.9 | Response (Mus musculus [11]): 7; mortality [3]: 50% |
| CCCCCCCC/C=C\CCCCCCCCCCCCCC(=O)NCc1ccc(O)c(OC)c1 | 48 |  | 6.1 | Response (Mus musculus [12]): 0 |
| COc1cc(CNC(=O)CCCCCCc2ccccc2)ccc1O | 46.2 | 1 | 6.8 | mortality [8]: 60% |
| CCCCC(=O)NCc1ccc(O)c(OC)c1 | 24.2 |  | 9.6 | mortality [9]: 60%; Response (Mus musculus [7]): 2 |
| CCCCCCC/C=C/CCCCCCCCC(=O)NCc1ccc(O)c(OC)c1 | 10.9 | 37 | 7.1 | mortality [3]: 60%; Response (Mus musculus [12]): 0 |
| CCCCCCCCCCCCCCCCCC(=O)NCc1ccc(O)c(OC)c1 | 11.3 | 3 | 5.9 | mortality [8]: 0%; Response (Mus musculus [12]): 0 |
| CCCCCCCC(=O)NCc1ccc(O)c(OC)c1 | 45.8 |  | >51.3 | Response (Mus musculus [13]): 6; mortality [8]: 90% |
| COc1cc(CC(=O)NC2CCCCCCC2)ccc1O | 34.7 | 4 | 34.2 | Response (Mus musculus [13]): 6; mortality [3]: 80% |
| CCCCCCCCCCCC(=O)NCc1ccc(O)c(OC)c1 | 48.1 |  | 9.9 | mortality [6]: 25%; mortality [14]: 100%; Response (Mus musculus [12]): 0 |
| C#CCCCCCCCCC(=O)NCc1ccc(O)c(OC)c1 | 36.4 | 15 | 17.1 | mortality [8]: 90% |
| CCCCCc1ccc(C(=O)NCc2ccc(O)c(OC)c2)cc1 | 9.3 |  | 6.9 | mortality [8]: 60% |
| CCCCCCCC[C@H]1O[C@H]1CCCCCCCC(=O)NCc1ccc(O)c(OC)c1 | 54.5 | 5 | 13.5 | mortality [3]: 40% |
| CCCC/C=C/CCCCCCCC(=O)NCc1ccc(O)c(OC)c1 |  | 22 |  |  |

| SMILES | Inhibition (Mus musculus [1]) [%] | Analgesia (Rattus norvegicus [4]) [%] | Latency (Mus musculus [5]) | further results |
| --- | --- | --- | --- | --- |
| CCCCCC/C=C\CCCCCCCCNC(=O)Cc1ccc(O)c(OC)c1 |  | 88 |  |  |
| CCCCCCCC/C=C\CCCCCCCNC(=O)Cc1ccc(O)c(OC)c1 |  | 66 |  |  |
| CCCC/C=C\CCCCCCCCNC(=O)Cc1ccc(O)c(OC)c1 |  | 74 |  |  |
| CCCCCCNC(=O)Cc1ccc(O)c(OC)c1 | -5.8 |  | 40.7 |  |
| CCCCC/C=C\C/C=C\CCCCCCCCNC(=O)Cc1ccc(O)c(OC)c1 |  | 89 |  |  |
| CCCCCCCC/C=C/CCCCCCCCNC(=O)Cc1ccc(O)c(OC)c1 |  | 95 |  |  |
| CCCCCC/C=C\CCCCCCCCCCNC(=O)Cc1ccc(O)c(OC)c1 |  |  |  | Analgesia (Rattus norvegicus [15]): 62% |
| CCCCCC(=O)NCc1ccc(O)c(OC)c1 | 33.6 |  | 16.8 | mortality [8]: 60%; Response (Mus musculus [10]): 4 |
| CCCCCCC(=O)NCc1ccc(O)c(OC)c1 | 33.7 |  | 29.8 | Response (Mus musculus [2]): 6; mortality [8]: 85% |
| CCCCCCCNC(=O)Cc1ccc(O)c(OC)c1 | 69.4 |  | 41.1 | mortality [6]: 100% |
| CCCCCCCCCC(C)CCCCCCCC(=O)NCc1ccc(O)c(OC)c1 (stereo not given) | 88.3 |  | 26.9 | mortality [9]: 40%; Response (Mus musculus [10]): 4 |
| CCCCCCCCCC/C=C/CCCCCC(=O)NCc1ccc(O)c(OC)c1 | 26.7 | 27 | 11.5 | mortality [3]: 60%; Response (Mus musculus [7]): 2 |
| COc1cc(CNC(=O)CCCCc2ccccc2)ccc1O | 56.4 |  | 12.2 | mortality [8]: 90% |
| CCCCCCC/C=C\CCCCCCCCCC(=O)NCc1ccc(O)c(OC)c1 | 76.9 | 43 | 35.7 | mortality [3]: 40% |
| C=C(CCCCCCCCC)CCCCCCCC(=O)NCc1ccc(O)c(OC)c1 | 96.2 | 67 | >22.8 | mortality [3]: 60%; Response (Mus musculus [7]): 2 |
| CCCCCCCCCCCCCC/C=C\CC(=O)NCc1ccc(O)c(OC)c1 |  |  | 7.5 | Response (Mus musculus [12]): 0 |
| CCCCC/C=C\CCCCCCCCCCC(=O)NCc1ccc(O)c(OC)c1 | 60 |  | >39.9 | Response (Mus musculus [16]): 8; mortality [3]: 30% |
| CCCCC/C=C\CCCCCCCCC(=O)NCc1ccc(O)c(OC)c1 | 79.3 |  | >48.8 | Response (Mus musculus [11]): 7; mortality [3]: 10% |
| CCCCCCC/C=C\CCCCCCCCCCCCC(=O)NCc1ccc(O)c(OC)c1 | 29 |  |  | mortality [3]: 0% |
| CCCCCCCCCC(=O)CCCCCCCC(=O)NCc1ccc(O)c(OC)c1 |  |  | 11.2 |  |
| CCCCCCCC[C@H]1O[C@@H]1CCCCCCCC(=O)NCc1ccc(O)c(OC)c1 | 26 |  | 10.7 | Lethality (Mus musculus [17]): 60% |
| COc1cc(CNC(=O)CCCc2ccccc2)ccc1O | 40.9 |  | 5.6 | mortality [8]: 75% |

Source: ChEMBL document CHEMBL1127051, “Vanilloids. 1. Analogs of capsaicin with antinociceptive and antiinflammatory activity” (J Med Chem, 1993)
